This is an account of results in ChEMBL document CHEMBL1817562, “Docking and SAR studies of D- and L-isofagomine isomers as human β-glucocerebrosidase inhibitors” (Bioorg Med Chem, 2011).

The structures appear in SMILES notation.

Assay [1] deals with Lactase/phlorizin hydrolase (Rattus norvegicus, UniProt Q02401). The assay can be described thus: Inhibition of rat intestinal lactase assessed as production of p-nitrophenol by spectrophotometry.
For a further assay, the system named is Canavalia ensiformis. Nature of the assay: Inhibition of jack beans alpha-mannosidase assessed as production of p-nitrophenol at 1000 uM by spectrophotometry. Put shortly:
(§1)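 p-Nitrophenyl glycoside matched to each enzyme, 2 mM, with enzyme at that enzyme's optimum pH: Penicillium decumbens α-L-rhamnosidase pH 4.0, bovine liver β-galactosidase pH 6.8, coffee bean α-galactosidase pH 6.5, jack bean α-mannosidase pH 4.5, snail β-mannosidase pH 4.5. Stopped with 400 mM Na2CO3; released p-nitrophenol read at 400 nm.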

In a further assay the test system is Helix pomatia. The assay can be described thus: Inhibition of snail beta-mannosidase assessed as production of p-nitrophenol at 1000 uM by spectrophotometry. Put shortly: as §1
A further assay deals with Penicillium decumbens. The assay can be described thus: Inhibition of Penicillium decumbens alpha-L-rhamnosidase assessed as production of p-nitrophenol at 1000 uM by spectrophotometry. Put shortly: as §1
A short description of assay [2]: Inhibition of rat intestinal cellobiase assessed as production of p-nitrophenol by spectrophotometry.
The nature of assay [3]: Inhibition of coffee beans alpha-galactosidase assessed as production of p-nitrophenol by spectrophotometry. Also noted: species or system Coffea. The method, boiled down: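 Commercial enzymes were assayed at their own optimum pH: bovine epididymis α-L-fucosidase pH 5.5, bovine liver β-galactosidase pH 6.8, coffee bean α-galactosidase pH 6.5. Reactions contained 2 mM of the matching p-nitrophenyl glycoside plus enzyme. They were stopped with 400 mM Na2CO3, and released p-nitrophenol was read at 400 nm.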

Another assay addresses T1, Beta-galactosidase (Bos taurus, UniProt Q58D55).
T1 sequence (Q58D55 whole entry): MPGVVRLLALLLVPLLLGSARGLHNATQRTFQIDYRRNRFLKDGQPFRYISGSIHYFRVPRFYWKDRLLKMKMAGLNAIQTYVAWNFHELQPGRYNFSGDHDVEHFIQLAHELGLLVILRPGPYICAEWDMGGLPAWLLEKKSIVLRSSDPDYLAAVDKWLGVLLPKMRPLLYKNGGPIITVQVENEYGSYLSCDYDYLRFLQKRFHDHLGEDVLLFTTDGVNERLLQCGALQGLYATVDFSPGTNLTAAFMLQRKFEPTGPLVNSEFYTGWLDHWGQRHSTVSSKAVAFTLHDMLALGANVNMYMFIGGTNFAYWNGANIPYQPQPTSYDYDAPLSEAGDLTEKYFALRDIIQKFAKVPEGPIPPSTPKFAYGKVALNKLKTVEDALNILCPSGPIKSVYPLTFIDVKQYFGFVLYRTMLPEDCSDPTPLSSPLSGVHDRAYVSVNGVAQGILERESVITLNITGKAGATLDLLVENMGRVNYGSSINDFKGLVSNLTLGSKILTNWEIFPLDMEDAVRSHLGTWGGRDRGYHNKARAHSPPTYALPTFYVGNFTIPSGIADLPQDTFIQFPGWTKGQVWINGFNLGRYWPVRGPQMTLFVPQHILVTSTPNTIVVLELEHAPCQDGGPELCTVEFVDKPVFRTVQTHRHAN
Nature of the assay: Inhibition of bovine liver beta-galactosidase assessed as production of p-nitrophenol by spectrophotometry.

In the next assay the test system is Oryza sativa. The following applies: 1000 uM.
Assay [4] is filed under the species Rattus norvegicus. The following applies: 1000 uM.
Assay [5] has as its target Sucrase-isomaltase, intestinal (Rattus norvegicus) (UniProt P23739). The following applies: 1000 uM.
For assay [6] the target is unchanged. The following applies: 1000 uM. This is another data set of the same source.
Assay [7] concerns the target T2, Tissue alpha-L-fucosidase (Bos taurus) (UniProt Q2KIM0).
T2 sequence (whole entry): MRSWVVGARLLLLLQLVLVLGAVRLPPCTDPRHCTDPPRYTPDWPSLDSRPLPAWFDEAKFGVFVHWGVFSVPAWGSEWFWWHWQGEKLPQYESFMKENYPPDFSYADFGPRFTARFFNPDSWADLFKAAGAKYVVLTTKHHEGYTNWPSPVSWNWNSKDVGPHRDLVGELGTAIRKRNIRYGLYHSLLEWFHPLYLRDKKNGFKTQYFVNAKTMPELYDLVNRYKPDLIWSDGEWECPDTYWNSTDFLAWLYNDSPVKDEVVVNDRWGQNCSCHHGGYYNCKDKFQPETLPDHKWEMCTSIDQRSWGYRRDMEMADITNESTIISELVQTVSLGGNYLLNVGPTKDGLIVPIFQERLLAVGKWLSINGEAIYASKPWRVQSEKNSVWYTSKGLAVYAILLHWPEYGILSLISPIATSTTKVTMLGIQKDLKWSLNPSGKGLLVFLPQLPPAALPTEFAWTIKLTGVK
The following applies: 1000 uM.

Assay [8] can be described thus: Inhibition of almond beta-glucosidase assessed as production of p-nitrophenol using p-nitrophenyl glycoside as substrate by spectrophotometry.
The target of assay [9] is T3, Beta-galactosidase (Bos taurus) (UniProt Q58D55).
T3 sequence (whole entry): T1 sequence (Q58D55 whole entry)
The assay can be described thus: Inhibition of bovine liver beta-galactosidase assessed as production of p-nitrophenol at 1000 uM by spectrophotometry. The method, boiled down: as §1

Assay [10] concerns the target T4, Lysosomal acid glucosylceramidase (Homo sapiens) (UniProt P04062).
T4 sequence (whole entry): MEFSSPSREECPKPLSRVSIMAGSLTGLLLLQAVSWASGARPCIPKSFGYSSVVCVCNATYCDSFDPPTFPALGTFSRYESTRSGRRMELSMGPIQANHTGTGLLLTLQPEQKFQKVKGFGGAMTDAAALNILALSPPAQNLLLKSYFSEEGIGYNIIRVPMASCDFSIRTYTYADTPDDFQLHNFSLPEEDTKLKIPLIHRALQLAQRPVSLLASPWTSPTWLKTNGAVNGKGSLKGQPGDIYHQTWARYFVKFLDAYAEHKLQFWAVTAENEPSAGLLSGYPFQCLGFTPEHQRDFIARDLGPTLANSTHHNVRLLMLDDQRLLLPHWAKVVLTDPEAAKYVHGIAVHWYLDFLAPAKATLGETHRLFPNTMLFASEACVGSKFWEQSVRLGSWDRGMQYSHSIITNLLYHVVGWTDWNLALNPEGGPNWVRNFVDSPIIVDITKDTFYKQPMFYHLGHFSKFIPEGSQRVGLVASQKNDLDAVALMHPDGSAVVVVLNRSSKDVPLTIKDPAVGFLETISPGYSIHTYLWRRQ
The following applies: 1000 uM.

Assay [11] has as its target T5, Glucosylceramidase (Bos taurus) (UniProt Q2KHZ8).
T5 sequence (whole entry): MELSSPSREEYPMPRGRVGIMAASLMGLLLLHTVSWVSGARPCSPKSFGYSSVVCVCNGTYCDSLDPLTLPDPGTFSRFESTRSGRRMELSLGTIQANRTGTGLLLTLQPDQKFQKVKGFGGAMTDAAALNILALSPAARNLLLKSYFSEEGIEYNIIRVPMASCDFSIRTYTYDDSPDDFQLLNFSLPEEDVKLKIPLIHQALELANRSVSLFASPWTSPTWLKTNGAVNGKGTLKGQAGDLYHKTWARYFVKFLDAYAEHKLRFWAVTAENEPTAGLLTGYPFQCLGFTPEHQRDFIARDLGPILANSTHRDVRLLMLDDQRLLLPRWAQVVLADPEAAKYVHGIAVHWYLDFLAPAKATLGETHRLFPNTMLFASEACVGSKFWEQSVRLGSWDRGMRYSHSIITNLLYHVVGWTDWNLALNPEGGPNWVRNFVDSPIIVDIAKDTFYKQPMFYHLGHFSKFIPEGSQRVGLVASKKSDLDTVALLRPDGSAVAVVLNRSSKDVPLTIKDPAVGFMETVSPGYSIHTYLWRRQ
The assay can be described thus: Inhibition of bovine liver beta-glucosidase assessed as production of p-nitrophenol using p-nitrophenyl glycoside as substrate at 1000 uM by spectrophotometry.

The species named for assay [12] is Rattus norvegicus. The assay can be described thus: Inhibition of rat intestinal cellobiase assessed as production of p-nitrophenol at 1000 uM by spectrophotometry.
The test system of another assay is Coffea. Nature of the assay: Inhibition of coffee beans alpha-galactosidase assessed as production of p-nitrophenol at 1000 uM by spectrophotometry. The method, boiled down:
as §1

Assay [13] can be described thus: Inhibition of rat intestinal maltase assessed as production of D-glucose using maltose as substrate after 10 to 30 mins by spectrophotometry. The method, boiled down: (§2)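 Enzymes were rice α-glucosidase at pH 5.0 and rat small-intestine brush border membranes (Kessler method) at pH 5.8. Each reaction contained 25 mM maltose and enzyme and was incubated 10–30 min at 37 °C. Reactions were stopped by heating at 100 °C for 3 min, then centrifuged. Released D-glucose was measured with a glucose test reagent by absorbance at 505 nm.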

Assay [14] in a line: Inhibition of rice alpha-glucosidase assessed as production of D-glucose using maltose as substrate after 10 to 30 mins by spectrophotometry. More on the design: species or system Oryza sativa. Put shortly:
as §2

In another assay the test system is Prunus dulcis. The following applies: 1000 uM.
The target of assay [15] is Lactase/phlorizin hydrolase (Rattus norvegicus) (UniProt Q02401). The following applies: 1000 uM.
Assay [16] addresses Sucrase-isomaltase, intestinal (Rattus norvegicus, UniProt P23739). The assay can be described thus: Inhibition of rat intestinal sucrase assessed as release of D-glucose at by spectrophotometry.

Chain of Lactase/phlorizin hydrolase (Q02401 868-1928 limits assumed): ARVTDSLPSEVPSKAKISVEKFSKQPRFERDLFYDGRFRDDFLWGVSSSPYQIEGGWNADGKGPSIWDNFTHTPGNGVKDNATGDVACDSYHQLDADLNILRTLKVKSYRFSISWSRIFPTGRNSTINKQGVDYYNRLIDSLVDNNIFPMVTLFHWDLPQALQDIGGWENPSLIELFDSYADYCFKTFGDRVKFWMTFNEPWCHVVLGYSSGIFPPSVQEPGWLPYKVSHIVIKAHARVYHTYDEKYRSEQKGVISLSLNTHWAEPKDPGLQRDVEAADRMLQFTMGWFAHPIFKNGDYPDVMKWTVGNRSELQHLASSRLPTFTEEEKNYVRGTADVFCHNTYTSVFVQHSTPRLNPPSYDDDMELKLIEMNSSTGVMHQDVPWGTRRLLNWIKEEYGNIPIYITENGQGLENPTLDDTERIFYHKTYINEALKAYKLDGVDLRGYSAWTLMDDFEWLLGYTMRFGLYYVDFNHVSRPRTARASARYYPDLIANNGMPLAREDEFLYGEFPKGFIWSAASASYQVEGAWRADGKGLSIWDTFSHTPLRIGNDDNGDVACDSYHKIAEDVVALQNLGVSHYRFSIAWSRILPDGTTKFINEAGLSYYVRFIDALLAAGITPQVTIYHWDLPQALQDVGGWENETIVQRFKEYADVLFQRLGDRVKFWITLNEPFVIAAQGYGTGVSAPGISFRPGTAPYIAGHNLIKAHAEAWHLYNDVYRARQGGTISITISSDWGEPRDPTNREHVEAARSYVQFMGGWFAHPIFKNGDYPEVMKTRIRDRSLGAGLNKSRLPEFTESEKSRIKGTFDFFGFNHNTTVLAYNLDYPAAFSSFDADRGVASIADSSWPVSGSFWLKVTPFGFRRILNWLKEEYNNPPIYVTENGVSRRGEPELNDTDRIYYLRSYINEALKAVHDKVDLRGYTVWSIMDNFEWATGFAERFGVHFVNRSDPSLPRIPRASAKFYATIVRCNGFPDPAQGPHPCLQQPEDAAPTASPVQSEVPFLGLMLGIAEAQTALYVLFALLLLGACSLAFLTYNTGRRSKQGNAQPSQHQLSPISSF
Chain of Sucrase-isomaltase, intestinal (Rattus norvegicus) (P23739 1-1013 limits assumed): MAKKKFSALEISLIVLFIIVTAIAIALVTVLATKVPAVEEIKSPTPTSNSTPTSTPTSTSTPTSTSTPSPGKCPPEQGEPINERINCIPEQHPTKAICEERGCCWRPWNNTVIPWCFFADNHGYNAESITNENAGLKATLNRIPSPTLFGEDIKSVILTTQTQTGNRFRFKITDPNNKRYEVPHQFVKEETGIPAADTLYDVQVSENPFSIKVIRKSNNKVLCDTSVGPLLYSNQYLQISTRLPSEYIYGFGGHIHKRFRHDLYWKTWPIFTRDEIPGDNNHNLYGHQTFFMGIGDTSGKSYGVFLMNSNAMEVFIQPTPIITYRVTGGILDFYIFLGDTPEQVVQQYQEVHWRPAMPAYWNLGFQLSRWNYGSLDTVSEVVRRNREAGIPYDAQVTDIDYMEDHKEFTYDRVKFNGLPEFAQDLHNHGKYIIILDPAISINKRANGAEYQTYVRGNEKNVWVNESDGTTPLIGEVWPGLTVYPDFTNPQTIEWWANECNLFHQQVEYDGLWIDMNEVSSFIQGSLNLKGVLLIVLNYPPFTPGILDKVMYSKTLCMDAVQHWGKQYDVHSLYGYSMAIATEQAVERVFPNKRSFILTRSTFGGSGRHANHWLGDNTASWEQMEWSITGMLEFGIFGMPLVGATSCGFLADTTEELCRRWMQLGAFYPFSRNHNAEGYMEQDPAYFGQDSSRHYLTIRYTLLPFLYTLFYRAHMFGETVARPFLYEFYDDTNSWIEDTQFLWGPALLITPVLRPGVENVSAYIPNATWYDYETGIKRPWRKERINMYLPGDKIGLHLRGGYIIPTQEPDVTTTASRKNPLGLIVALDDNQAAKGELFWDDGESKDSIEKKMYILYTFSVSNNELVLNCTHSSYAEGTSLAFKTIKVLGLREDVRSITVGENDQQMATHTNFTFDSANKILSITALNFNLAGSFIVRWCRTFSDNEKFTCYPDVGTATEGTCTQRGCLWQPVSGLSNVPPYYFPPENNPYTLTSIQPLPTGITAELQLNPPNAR
Chain of Sucrase-isomaltase, intestinal (Rattus norvegicus) (P23739 1014-1841 limits assumed): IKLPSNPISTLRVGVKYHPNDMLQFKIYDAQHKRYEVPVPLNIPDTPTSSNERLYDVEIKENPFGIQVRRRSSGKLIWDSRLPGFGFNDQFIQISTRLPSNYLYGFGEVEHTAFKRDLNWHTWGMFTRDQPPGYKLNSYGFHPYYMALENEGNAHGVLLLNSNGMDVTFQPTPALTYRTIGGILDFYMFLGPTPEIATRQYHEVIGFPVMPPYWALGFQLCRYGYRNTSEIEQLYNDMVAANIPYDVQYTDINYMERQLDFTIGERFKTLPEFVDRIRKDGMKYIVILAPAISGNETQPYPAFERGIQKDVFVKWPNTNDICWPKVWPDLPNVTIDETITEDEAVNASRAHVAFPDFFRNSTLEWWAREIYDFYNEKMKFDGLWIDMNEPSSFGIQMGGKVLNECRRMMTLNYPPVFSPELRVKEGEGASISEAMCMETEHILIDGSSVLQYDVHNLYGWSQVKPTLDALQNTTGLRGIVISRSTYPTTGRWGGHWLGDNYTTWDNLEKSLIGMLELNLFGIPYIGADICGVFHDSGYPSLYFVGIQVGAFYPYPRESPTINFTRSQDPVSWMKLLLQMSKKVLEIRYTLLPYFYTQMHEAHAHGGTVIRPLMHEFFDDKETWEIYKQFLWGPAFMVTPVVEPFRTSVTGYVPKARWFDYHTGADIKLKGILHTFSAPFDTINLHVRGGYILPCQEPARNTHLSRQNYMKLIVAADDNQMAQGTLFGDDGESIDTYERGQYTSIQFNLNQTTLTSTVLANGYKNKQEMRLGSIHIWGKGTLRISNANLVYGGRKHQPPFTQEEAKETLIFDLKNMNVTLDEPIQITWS
Chain of Lactase/phlorizin hydrolase (Rattus norvegicus) (Q02401 868-1928 limits assumed): as the sequence (Q02401 868-1928 limits assumed) above
Chain of Sucrase-isomaltase, intestinal (P23739 1-1013 limits assumed): as the sequence (P23739 1-1013 limits assumed) above
Chain of Sucrase-isomaltase, intestinal (P23739 1014-1841 limits assumed): as the sequence (P23739 1014-1841 limits assumed) above

In the case of `OC[C@H]1CNC[C@@H](O)[C@H]1O`, the concentration for half-maximal inhibition (IC50) (as a rule, the point on the concentration scale where inhibition reaches its midpoint) is 0.51 µM in [1]; 4.5 µM in assay [2]; 144 µM in [3]; 21 µM at Beta-galactosidase; 3.2 µM in assay [8]. Besides, the inhibition (in the assay on Canavalia ensiformis; with Helix pomatia; in the assay on Penicillium decumbens; in the assay on Oryza sativa; in the assay filed under Rattus norvegicus [4]; in assay [5]) was less than 50% throughout. Further, the inhibition in assay [6] and in assay [7] was less than 50% each time.
Take `OC[C@@H]1CNC[C@H](O)[C@@H]1O`: the inhibition (in assay [9]; in the assay with Canavalia ensiformis; in the assay with Helix pomatia; with Penicillium decumbens; in the assay on Oryza sativa; in the assay listed under Rattus norvegicus [4]) was less than 50% throughout. For the same compound, the inhibition in [5], in assay [6], in assay [10], in assay [7] and in assay [11] was less than 50% in each case. Further, the IC50 is 90 µM in assay [1], 607 µM in [2], 450 µM in assay [3] and 983 µM in [8].
Turning to `OC[C@@H]1NCC[C@@H](O)[C@@H]1O`, the inhibition (in the assay listed under Rattus norvegicus [12]; in the assay on Coffea; in assay [9]; with Canavalia ensiformis; in the assay on Helix pomatia; with Penicillium decumbens) was less than 50% in each case. For the same compound, the inhibition (in [5]; in [6]; with Prunus dulcis; in [10]; in assay [7]; in assay [15]) was less than 50% in each case. Also, in assay [11], the inhibition – broadly, the percentage by which the read-out fell short of the control – is less than 50%. Moreover, the IC50 in [13] was found to be 668 µM; in assay [14] it was 980 µM.
For `OC[C@@H]1CNC[C@H](O)[C@H]1O`, the inhibition in the assay with Coffea, in the assay with Canavalia ensiformis, with Helix pomatia, in the assay on Penicillium decumbens, with Oryza sativa and in the assay listed under Rattus norvegicus [4] was less than 50% in each case. The inhibition in [7] was less than 50%. Further, the IC50 in [1] stood at 20 µM; at Beta-galactosidase, 821 µM; in [16], 34 µM; in assay [8], 236 µM.
`OC[C@@H]1CNC[C@@H](O)[C@@H]1O`: the inhibition in the assay listed under Rattus norvegicus [12], with Coffea, in the assay with Canavalia ensiformis, in the assay on Helix pomatia, with Penicillium decumbens and in the assay with Oryza sativa was less than 50% in each case. Also, the inhibition (in the assay listed under Rattus norvegicus [4]; in [5]; in assay [6]; in the assay on Prunus dulcis; in assay [10]; in [7]) was less than 50% in each case. The IC50 in assay [1] worked out at 646 µM; at Beta-galactosidase it was 389 µM.
As for `OC[C@H]1NCC[C@@H](O)[C@H]1O`, the inhibition (in the assay filed under Rattus norvegicus [12]; in assay [9]; in the assay on Canavalia ensiformis; in the assay on Helix pomatia; in the assay on Penicillium decumbens; with Oryza sativa) was less than 50% in each case. In addition, the inhibition (in the assay filed under Rattus norvegicus [4]; in assay [5]; in assay [6]; with Prunus dulcis; in assay [10]; in [7]) was less than 50% throughout. The inhibition in assay [15] and in assay [11] was less than 50% in each case. Further, the half-maximal inhibitory concentration (IC50) in assay [3] stood at 8 µM.
With `OC[C@H]1NC[C@H](O)[C@@H](O)[C@@H]1O` [DUVOGLUSTAT], the inhibition (in the assay on Canavalia ensiformis; with Helix pomatia; in the assay with Penicillium decumbens; in assay [11]) was less than 50% throughout. Further, the IC50 in [13] turned out to be 0.65 µM; in assay [2] it was 327 µM; in [3], 880 µM; in assay [14], 0.03 µM; in assay [8], 80 µM.
